ERAP1 HTS inh: blocks human ERAP1 aminopeptidase activity. Q9NZ08. recombinant ERAP1, Leu-AMC fluorescence, 60 min. inhibition, % at 10.7 µM. hit rate 0.15% among 340,000. AID 652197;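 active = mean replicate inhibition of at least 30%, or all replicates individually reaching that 30% level; inactive = mean below 30% and not every replicate reaching it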;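 also: 0% = neutral control wells and 100% = L-leucinethiol positive control wells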
Ecoli rRNA inh: inhibits bacterial ribosomal RNA function over humanized ribosomes; E. coli WT GFP vs humanized-ribosome RFP mutants, fluorescence, 24 h; active compounds read low; DMSO median 0, no signal -100; GFP signal change (wild-type ribosome), % (test concentration not listed); hit rate 1.6% among 350,000;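 active = significant combined selectivity score with lowered wild-type GFP, culture density cut under 30%, mutant RFP and density less affected; inactive = any of these conditions unmet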
SIRT5 block: inhibitors of human sirtuin-5 desuccinylase | Q9NXA8 | Purified SirT5, succinyl-peptide AMC, trypsin-coupled fluorescence | inhibition, % at 15 µM | hit rate 1.1% among 330,000 | AID 652115; in the data active = inhibition above about 15%; inconclusive = no clear call, values can overlap the other calls
Target sequence (Q9NXA8 whole entry, looked up): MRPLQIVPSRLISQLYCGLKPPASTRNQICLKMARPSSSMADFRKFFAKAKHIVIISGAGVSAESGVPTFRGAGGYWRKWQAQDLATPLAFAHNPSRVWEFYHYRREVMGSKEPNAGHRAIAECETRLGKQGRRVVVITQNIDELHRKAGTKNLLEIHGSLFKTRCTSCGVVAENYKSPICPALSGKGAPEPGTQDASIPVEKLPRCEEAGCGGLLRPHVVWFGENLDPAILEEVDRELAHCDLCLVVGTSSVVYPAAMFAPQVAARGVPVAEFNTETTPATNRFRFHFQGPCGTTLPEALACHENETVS
S100A4 inh HTS: S100A4-myosin IIA interaction inhibition; hit rate 0.14% among 360,000; P26447; S100A4/TAMRA-MyoIIA peptide fluorescence polarization; AID 652163; inhibition, % at 10.7 µM;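 active = mean inhibition of at least 70% across replicates, with every replicate also reaching that level; inconclusive = mean inhibition reaches 70% but some replicates fall short; inactive = mean inhibition below 70%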
Target sequence (P26447 whole entry, looked up): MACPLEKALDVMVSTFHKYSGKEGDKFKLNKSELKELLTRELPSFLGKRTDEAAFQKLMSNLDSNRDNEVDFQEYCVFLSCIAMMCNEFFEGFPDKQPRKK
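Test system: S100A4 monomer protein; Medium: HEPES pH 7.2 with CaCl2, KCl, NaCl, DTT, Triton; Probe or stimulus: TAMRA-labelled myosin IIA heavy-chain peptide probe, 5 nM; Doses: one dose per compound; Times: polarization read 5 min after assay mix addition, stable 5–60 min; Benchmarks: neutral control DMSO, positive control TFP.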
F508del corr: correctors of CFTR F508del function in bronchial epithelial cells; AID 720511; CFBE cells, YFP halide quenching; stimulated with forskolin plus potentiator P3; % fluorescence drop versus neutral controls; hit rate 0.36% among 350,000; activity (quench increase), % at 7.58 µM;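 active = mean added fluorescence quench of at least 8% versus neutral control, with both replicates also reaching 8%; inconclusive = only one of the mean or replicate conditions met; inactive = mean below 8% and not both replicates reaching 8%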;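 also: cells transiently co-express mutant CFTR-F508del with the halide-sensitive YFP; corrector assay measuring rescue of mutant channel to the surface after 24 h compound exposure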
Starred values were filed as active, the others as inactive; ? = inconclusive; · = not tested or not shown. Most compounds without a hit are left out; they make up all but 3.1% or so of the library.

SMILES	ERAP1 HTS inh	Ecoli rRNA inh	SIRT5 block	S100A4 inh HTS	F508del corr
COCC(=O)N1CC(=O)N2[C@H](CO)[C@H](c3ccc(Br)cc3)[C@H]2C1	1.9	2.3	-2.8	2.0	-4.2
Cc1nn2c(SCC(=O)c3cccs3)cc(C(C)(C)C)nc2c1-c1ccccc1	7.1	-29.7*	-1.2	1.0	·
C[C@@H]1CN([C@@H](C)CO)C(=O)Cc2cc(NC(=O)c3ccncc3)ccc2O[C@@H]1CN(C)C(=O)Nc1cccc2ccccc12	-3.2	1.2	·	0.4	-0.6
COc1ccc2c3c(n(C)c2c1)[C@@H](CO)N(C)CC31CN(C(=O)NC(C)C)C1	2.0	6.0	·	-6.7	-0.3
C[C@H](CO)N1C[C@H](C)[C@@H](CN(C)C(=O)Nc2cc(F)ccc2F)Oc2cc(/C=C/c3ccccc3)ccc2S1(=O)=O	2.0	1.3	21.4*	-3.1	1.9
COc1cc(NC(=O)C/C(C)=N/NC(=O)C(=O)NC2CCCCC2)c(OC)cc1Cl	-3.2	1.9	0.4	-3.7	3.9
CN(C)CCNC(=O)c1cccc(S(=O)(=O)Nc2ccccc2F)c1	-0.5	8.9	30.2*	1.3	0.2
CCNC(=O)[C@H]1[C@H](CO)[C@H]2Cn3c(ccc(-c4ccccc4F)c3=O)[C@@H]1N2CC	1.3	2.7	-3.3	-3.1	1.6
CCCNC(=O)C[C@H]1CC[C@@H]2[C@@H](COc3ccc(NC(=O)c4cccc(C(F)(F)F)c4)cc3C(=O)N2C)O1	2.8	-1.2	4.6	3.3	0.8
COc1ccc(S(=O)(=O)N(C)C[C@H]2OCCCC[C@@H](C)Oc3ccc(NC(=O)Nc4c(C)noc4C)cc3C(=O)N([C@@H](C)CO)C[C@@H]2C)cc1	-1.7	-1.0	3.1	-4.7	-1.9
O=C(Nc1ccccc1F)N1CC(=O)N2[C@H](CO)[C@@H](c3ccc(C#CC4CCCC4)cc3)[C@@H]2C1	0.1	-11.7	14.9	-11.2	3.8
Cc1ccccc1NC(=O)Nc1cc(-c2ccccc2)nn1C	4.2	-3.0	0.0	1.7	·
CC(Oc1ccc2c(-c3ccccc3)cc(=O)oc2c1)C(=O)N[C@H](Cc1c[nH]c2ccccc12)C(=O)O (stereo partly specified)	0.0	-24.1*	5.4	-6.5	0.2
O=C1C=CC(=O)N1c1ccccc1N1C(=O)C=CC1=O	58.1*	36.1	-1.1	-2.7	-3.6
Cc1ccc(-n2c(CCC(=O)O)ccc2-c2cccs2)cc1	-1.7	-27.9*	-4.3	-15.4	1.2
CCOc1ccc(C(=O)NCC(=O)NNC(=O)c2cc(C)oc2C)cc1OCC	-0.6	14.1	-1.7	-5.1	16.4*
O=C(CCCN1C(=O)C(=Cc2ccc3c(c2)OCO3)SC1=S)Nc1ccc(C(=O)O)c(O)c1	·	-26.2*	34.4*	-2.7	-4.0
CC(=O)[C@H]1CC[C@H]2[C@@H]3CC=C4C[C@@H](O)CC[C@]4(C)[C@H]3CC[C@]12C	3.4	·	1.3	-1.4	0.4
Cc1onc(-c2ccccc2)c1C(=O)NC(=S)NNC(=O)c1ccncc1	1.0	-36.5*	-2.8	3.3	-0.9
Cc1ccc(S(=O)(=O)N(C)C[C@H]2OCCCC[C@H](C)Oc3ccc(NS(=O)(=O)c4ccc(F)cc4)cc3C(=O)N([C@@H](C)CO)C[C@H]2C)cc1	1.6	-0.9	25.0*	-1.5	0.8
C[C@@H]1CN([C@@H](C)CO)C(=O)Cc2cc(NS(=O)(=O)c3ccc(Cl)cc3)ccc2O[C@@H]1CN(C)Cc1ccc(C(F)(F)F)cc1	1.8	1.3	-5.5	10.0	5.3
CCOc1ccc(CCNC(=O)COC(=O)COc2ccccc2C)cc1OCC	-1.4	6.9	-0.7	-3.6	2.8
O=C(NNc1nc2c(F)cccc2s1)c1cc(=O)c2ccccc2o1	-1.2	-50.9*	-4.5	-6.3	-1.8
Cc1ccc(S(=O)(=O)N(C)C[C@H]2Oc3cc(-c4cccc(F)c4)ccc3S(=O)(=O)N([C@@H](C)CO)C[C@@H]2C)cc1	-0.4	-0.7	?	5.0	-0.4
COCC(=O)Nc1ccc2c(c1)C(=O)N(C)C[C@H](OC)[C@H](C)CN(Cc1ccccc1OC)[C@@H](C)CO2	0.0	0.1	-4.3	0.5	-2.3
SMILES	ERAP1 HTS inh	Ecoli rRNA inh	SIRT5 block	S100A4 inh HTS	F508del corr
COc1ccc(OC)c(NC(=O)CSc2n[nH]c(-c3cccnc3)n2)c1	1.7	1.1	16.6*	0.2	-0.7
S=c1[nH]nc(-c2ccc3ccccc3n2)n1-c1ccccc1	-1.6	2.2	-3.4	1.2	·
Cc1ccc(S(=O)(=O)N[C@H]2CC[C@@H](CCn3cc(C(C)C)nn3)O[C@H]2CO)cc1	2.8	0.7	25.5*	0.0	2.0
COc1ccc2cc(CN(CC3CCCO3)C(=S)Nc3ccccc3)c(=O)[nH]c2c1 (stereo unspecified)	-2.0	-10.8	2.6	-6.7	10.3*
Cc1ccc2[nH]c(C(=O)N3CCCC(Nc4ccc(F)cc4)C3)cc2c1 (stereo unspecified)	-2.0	-34.5*	0.8	-1.0	1.6
C[C@H](CO)N1C[C@H](C)[C@H](CN(C)S(=O)(=O)c2ccccc2)Oc2ccc(NS(=O)(=O)c3ccc(F)cc3)cc2C1=O	·	1.5	·	·	3.3
O=C(O)c1cc([N+](=O)[O-])ccc1Nc1ccccc1	6.3	-34.1*	3.0	2.2	0.6
O=C(Nc1nc(-c2ccccn2)cs1)C1COc2ccccc2O1 (stereo unspecified)	5.6	-52.5	-0.7	-2.9	4.9
Cc1ccc(S(=O)(=O)N(C)C[C@@H]2OCCCC[C@H](C)Oc3ccc(NS(=O)(=O)c4ccc(F)cc4)cc3C(=O)N([C@@H](C)CO)C[C@@H]2C)cc1	-0.7	-0.3	20.0*	-0.5	-1.8
O=[N+]([O-])c1nn(-c2ccc(Cl)cc2)n(O)c1=NCc1cccnc1	0.1	-19.4*	3.1	2.1	-2.0
Nc1cc(Nc2ccc(Br)cc2)nc(N)n1	-1.4	-43.6*	-0.5	-1.1	2.0
CCOC(=O)CSC1=C(C#N)C(c2sccc2C)C(C(C)=O)=C(C)N1 (stereo unspecified)	-0.4	-39.6*	34.2*	1.0	-0.6
O=C(CSc1cccc[n+]1[O-])c1cccs1	1.5	-6.8	-2.8	14.6	2.7
